Data reported in ChEMBL document CHEMBL1122793, “Synthesis, characterization, and properties of a group of platinum (IV) complexes” (J Med Chem, 1984).

Experiments:
Type in all cases: functional, cell-based
Conditions in all cases: Mus musculus
L1210 [1] = test: Compound was evaluated for antitumor activity against 10e 6 L1210 cells implanted intraperitoneally into mice after treatment on day 1
Method in brief: (§1)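 Mice received 10⁶ L1210 ascites cells ip and were treated ip on day 1 only. Treatment groups had six mice. The optimal dose was recorded in mg/kg, and activity was recorded as the maximum percent T/C, as defined in ref 9.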

L1210 [2] = test: Compound was evaluated for antitumor activity against 10e 6 L1210 cells implanted intraperitoneally into mice after treatment on day 1(reference 9); method in brief: as §1
L1210 [3] = test: Compound was evaluated for antitumor activity against 10e 6 L1210 cells implanted intraperitoneally into mice after treatment on days 1-5
Method in brief: (§2)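 Mice were implanted ip with 10⁶ L1210 ascites cells and treated ip on days 1-5, with the dose given in mg/kg per injection. Groups had six mice each. The read-out was the optimal dose and the maximum percent T/C, as defined in ref 9.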

L1210 [4] = test: Compound was evaluated for antitumor activity against 10e 6 L1210 cells implanted intraperitoneally into mice after treatment on days 1-9
L1210 [5] = test: Compound was evaluated for antitumor activity against 10e 6 L1210 cells implanted intraperitoneally into mice after treatment on day 1(maximum percentage toxicity); method in brief: as §1
L1210 [6] = test: Compound was evaluated for antitumor activity against 10e 6 L1210 cells implanted intraperitoneally into mice after treatment on day 1(maximum percentage toxicity)(reference 9); method in brief: as §1
L1210 [7] = test: Compound was evaluated for antitumor activity against 10e 6 L1210 cells implanted intraperitoneally into mice after treatment on days 1-5 (maximum percentage toxicity); method in brief: as §2
L1210 [8] = test: Compound was evaluated for antitumor activity against 10e 6 L1210 cells implanted intraperitoneally into mice after treatment on days 1-9 (maximum percentage toxicity)

## Dichloro-diammonium-platinum
L1210 [1]
  Optimal dose: 48 mg/kg
L1210 [2]
  Optimal dose: 120 mg/kg
L1210 [3]
  Optimal dose: 12 mg/kg
L1210 [4]
  Optimal dose: 20 mg/kg
L1210 [5]
  T/C: 150%
L1210 [6]
  T/C: 164%
L1210 [7]
  T/C: 157%
L1210 [8]
  T/C: 193%

## Tetrachloro-diammonium platinum
L1210 [1]
  Optimal dose: 32 mg/kg
L1210 [3]
  Optimal dose: 4 mg/kg
L1210 [5]
  T/C: 121%
L1210 [7]
  T/C: 114%

## Dichloro-dibromo-diammonium platinum
L1210 [1]
  Optimal dose: 12 mg/kg
L1210 [3]
  Optimal dose: 0.75 mg/kg
L1210 [5]
  T/C: 136%
L1210 [7]
  T/C: 129%
